This passage reports Ki results from ChEMBL document CHEMBL1155058, “N-Arylmethyl substituted iminoribitol derivatives as inhibitors of a purine specific nucleoside hydrolase” (Bioorg Med Chem, 2008).

This assay is described as follows: Inhibition of Trypanosoma vivax IAG-NH expressed in Escherichia coli WK6 cells. The method in brief: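 Recombinant N-terminal His6-tagged enzyme, purified by Ni-NTA affinity and Superdex-200 gel filtration, concentration per monomer from ε280 47752 M-1cm-1. […] Initial rates fitted to competitive inhibition equation.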
As to `N#Cc1cccc(CN2C[C@H](O)[C@H](O)[C@H]2CO)c1`, the Ki came out at 3800 nM. The same measure for `OC[C@@H]1[C@@H](O)[C@@H](O)CN1Cc1ccccc1`: 59000 nM; for `COc1ccc(CN2C[C@H](O)[C@H](O)[C@H]2CO)cn1`: 32000 nM. The same measure for `OC[C@@H]1[C@@H](O)[C@@H](O)CN1Cc1ccncc1`: 20000 nM; for `OC[C@@H]1[C@@H](O)[C@@H](O)CN1Cc1ccnc2ccccc12`: 29000 nM; for `Cc1nc(-c2ccccc2)ncc1CN1C[C@H](O)[C@H](O)[C@H]1CO`: 43000 nM. The same measure for `OC[C@@H]1[C@@H](O)[C@@H](O)CN1Cc1ccc(I)cc1`: 4300 nM; for `OC[C@@H]1[C@@H](O)[C@@H](O)CN1Cc1ccc2ccccc2c1`: 2000 nM; for `O=[N+]([O-])c1ccc(CN2C[C@H](O)[C@H](O)[C@H]2CO)cc1`: 7500 nM. Regarding `OC[C@@H]1[C@@H](O)[C@@H](O)CN1Cc1ccc(-n2cccc2)cc1`, the affinity, expressed as Ki, was 1000 nM. In turn, `OC[C@@H]1[C@@H](O)[C@@H](O)CN1Cc1ccc(-n2cccn2)cc1` registered an inhibition constant Ki of 1200 nM. For the molecule `Cc1nn(-c2ccccc2)nc1CN1C[C@H](O)[C@H](O)[C@H]1CO`, the Ki came to 63 nM.

`O=[N+]([O-])c1cccc(CN2C[C@H](O)[C@H](O)[C@H]2CO)c1` yielded a Ki of 23000 nM. `OC[C@@H]1[C@@H](O)[C@@H](O)CN1Cc1ccc2ccccc2n1` yielded a Ki of 180 nM.

`OC[C@@H]1[C@@H](O)[C@@H](O)CN1Cc1cccc2cccnc12` had a Ki of 10.8 nM. To `OC[C@@H]1[C@@H](O)[C@@H](O)CN1Cc1cccc(-n2cccc2)c1` belongs 3400 nM. To `OC[C@@H]1[C@@H](O)[C@@H](O)CN1Cc1c[nH]c2c(O)ncnc12` belongs 4.4 nM; to `Nc1ncnc2c(CN3C[C@H](O)[C@H](O)[C@H]3CO)c[nH]c12`, 4.1 nM; to `OC[C@@H]1[C@@H](O)[C@@H](O)CN1Cc1ccc2cccnc2c1`, 720 nM. The same measure for `OC[C@@H]1[C@@H](O)[C@@H](O)CN1Cc1ccc2cccc(O)c2n1`: 1000 nM; for `Cn1c(CN2C[C@H](O)[C@H](O)[C@H]2CO)nc2ccccc21`: 2100 nM; for `OC[C@@H]1[C@@H](O)[C@@H](O)CN1Cc1nccc2ccccc12`: 750 nM.

`N#Cc1ccc(CN2C[C@H](O)[C@H](O)[C@H]2CO)cc1` returned a Ki of 26000 nM. To `OC[C@@H]1[C@@H](O)[C@@H](O)CN1Cc1ccc(-n2cncn2)cc1` belongs 1200 nM; to `Cn1nnc2cc(CN3C[C@H](O)[C@H](O)[C@H]3CO)ccc21`, 720 nM. To `OC[C@@H]1[C@@H](O)[C@@H](O)CN1Cc1c[nH]c2ccccc12` belongs 12000 nM.

`COc1cccc2c(CN3C[C@H](O)[C@H](O)[C@H]3CO)c[nH]c12` returned a Ki of 2300 nM. Compared with the last molecule, the Ki is about 5.2-fold lower. The same measure for `OC[C@@H]1[C@@H](O)[C@@H](O)CN1Cc1cnc2ccccc2c1`: 20000 nM. `Nc1ncccc1CN1C[C@H](O)[C@H](O)[C@H]1CO` returned a Ki of 120000 nM. This Ki is about 6-fold higher than that of the molecule before.
